Source: ChEMBL document CHEMBL2346655, “Synthesis and in vitro biological evaluation of 2,6,9-trisubstituted purines targeting multiple cyclin-dependent kinases” (Eur J Med Chem, 2013)
The source made the active and inactive calls. The calls are words filed in the database; no cut-off is given here.

Tests used:
K562 [1] = experiment: Cytotoxicity against human K562 cells assessed as reduction in number of viable cells after 72 hrs by fluorescence assay; format: functional, cell-based; conditions: K562, 72 h
Summary of the method: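 Three-fold compound dilutions tested in triplicate on cultured cells for 72 h. Viable cells detected by adding Calcein AM and reading fluorescence at 485/538 nm (ex/em).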

[2] = molecular target: T1, Cyclin-dependent kinase 7/ cyclin H (Homo sapiens) (UniProt P51946+P50613); experiment: Inhibition of CDK7/CyclinH/MAT1-mediated phosphorylation of RNA polymerase 2 at Ser2 in human K562 cells up to 25 uM after 24 hrs by immunoblotting analysis; format: cell-based
Summary of the method: (§1)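 Treated cells were lysed in Laemmli buffer and separated by SDS-PAGE, then transferred to nitrocellulose. Blots were probed overnight with phospho-RNA polymerase II (S2) and total RNA polymerase II (clone ARNA-3) antibodies, followed by peroxidase secondaries. Signal was developed by ECL on a CCD camera.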

K562 [3] = experiment: Cell cycle arrest in human K562 cells assessed as accumulation at G2/M phase at 5 uM after 24 hrs by propidium iodide staining-based flow cytometric analysis (reference value: 13.8%); format: functional
Summary of the method: (§2)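 Sub-confluent cells treated at several concentrations for 24 h, then pulsed with 10 μM BrdU for 30 min at 37 °C before harvest. Cells were PBS-washed, fixed in 70% ethanol, denatured in 2 M HCl and neutralized. Stained with fluorescein anti-BrdU and propidium iodide; DNA content read by flow cytometry with 488 nm excitation.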

[4] = molecular target: T2, CDK9/cyclin T1 (Homo sapiens) (UniProt O60563+P50750); experiment: Inhibition of CDK9/CyclinT1-mediated phosphorylation of RNA polymerase 2 at Ser5 in human HCT116 cells up to 25 uM after 24 hrs by immunoblotting analysis; format: cell-based; conditions: HCT-116
Summary of the method: (§3)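 Immunoblot: cells lysed by harvesting in Laemmli sample buffer, proteins run on SDS-PAGE, electroblotted to nitrocellulose, blocked, primary antibodies overnight, peroxidase-conjugated secondaries, ECL detection by CCD camera. Antibodies included anti-phospho RNA polymerase II (S2), anti-RNA polymerase II (ARNA-3), anti-p53 (DO-1), anti-p21waf1 (118), anti-PCNA.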

[5] = molecular target: Cyclin-dependent kinase 5/CDK5 activator 1 (Homo sapiens, UniProt Q00535); experiment: Inhibition of CDK5/P35 (unknown origin) using histone H1 as substrate; format: protein-complex assay
Chain of Cyclin-dependent kinase 5/CDK5 activator 1 (Q00535 whole entry): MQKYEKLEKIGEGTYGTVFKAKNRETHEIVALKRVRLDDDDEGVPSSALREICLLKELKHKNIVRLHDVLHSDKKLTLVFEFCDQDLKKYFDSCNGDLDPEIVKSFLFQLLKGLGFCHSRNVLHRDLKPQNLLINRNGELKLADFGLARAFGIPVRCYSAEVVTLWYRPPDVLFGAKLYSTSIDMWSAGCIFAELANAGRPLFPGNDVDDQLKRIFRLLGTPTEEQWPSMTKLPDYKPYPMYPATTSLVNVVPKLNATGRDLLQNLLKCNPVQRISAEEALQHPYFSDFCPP
Chain of Cyclin-dependent kinase 5/CDK5 activator 1 (Q15078 whole entry, further chain): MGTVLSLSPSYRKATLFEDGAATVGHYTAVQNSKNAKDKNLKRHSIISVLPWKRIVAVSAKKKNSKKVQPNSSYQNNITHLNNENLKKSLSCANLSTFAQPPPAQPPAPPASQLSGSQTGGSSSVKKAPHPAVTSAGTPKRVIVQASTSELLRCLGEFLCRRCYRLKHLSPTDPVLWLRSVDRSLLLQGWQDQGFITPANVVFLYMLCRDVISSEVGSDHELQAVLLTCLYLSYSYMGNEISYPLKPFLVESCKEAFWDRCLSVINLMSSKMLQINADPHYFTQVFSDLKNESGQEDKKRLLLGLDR

K562 [6] = experiment: Induction of apoptosis in human K562 cells assessed as caspase-3 activation up to 5 uM after 24 hrs by immunoblotting analysis; format: functional, cell-based
Summary of the method: (§4)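 Cells were treated for 24 h, harvested directly into Laemmli sample buffer, and run on SDS-PAGE. Proteins were blotted to nitrocellulose, blocked, probed overnight with primary antibodies, then with peroxidase-linked secondaries. Bands were detected by ECL with a CCD camera. PCNA and tubulin served as loading references.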

[7] = molecular target: T1, Cyclin-dependent kinase 7/ cyclin H (Homo sapiens); experiment: Inhibition of CDK7/CyclinH/MAT1-mediated phosphorylation of RNA polymerase 2 at Ser2 in human HCT116 cells up to 25 uM after 24 hrs by immunoblotting analysis; format: cell-based; conditions: HCT-116; summary of the method: as §1
K562 [8] = experiment: Induction of apoptosis in human K562 cells assessed as change in BCL2 level up to 5 uM after 24 hrs by immunoblotting analysis; format: functional, cell-based; summary of the method: as §4
MCF7 = experiment: Ratio of roscovitine IC50 to compound IC50 for human MCF7 cells; format: functional
Summary of the method: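 Cytotoxicity IC50s underlying the ratio: cells treated in triplicate with three-fold compound dilutions for 72 h, then Calcein AM added and live-cell fluorescence read at 485/538 nm (ex/em).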

K562 [9] = experiment: Cell cycle arrest in human K562 cells assessed as accumulation at subG1 phase at 0.2 uM after 24 hrs by propidium iodide staining-based flow cytometric analysis (reference value: 2.4%); format: functional; summary of the method: as §2
HCT-116 [10] = experiment: Induction of apoptosis in human HCT116 cells assessed as change in BCL2 level up to 5 uM after 24 hrs by immunoblotting analysis; format: functional, cell-based; summary of the method: as §4
K562 [11] = experiment: Cell cycle arrest in human K562 cells assessed as accumulation at S phase after 24 hrs by BrdU incorporation assay; format: functional, cell-based
Summary of the method: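 Sub-confluent cells were exposed to compound for 24 h, then pulse-labeled with 10 μM BrdU for 30 min at 37 °C. After ethanol (70%) fixation and 2 M HCl denaturation, cells were stained with fluorescein anti-BrdU antibody plus propidium iodide. The BrdU-positive S-phase fraction was quantified by flow cytometry (488 nm laser).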

HCT-116 [12] = experiment: Induction of apoptosis in human HCT116 cells assessed as caspase-3 activation up to 5 uM after 24 hrs by immunoblotting analysis; format: functional, cell-based; summary of the method: as §4
HCT-116 [13] = experiment: Cell cycle arrest in human HCT116 cells assessed as accumulation at G2/M phase at 0.2 uM after 24 hrs by propidium iodide staining-based flow cytometric analysis (reference value: 19.6%); format: functional; summary of the method: as §2
[14] = molecular target: T2, CDK9/cyclin T1 (Homo sapiens); experiment: Inhibition of CDK9/CyclinT1-mediated phosphorylation of RNA polymerase 2 at Ser5 in human K562 cells up to 25 uM after 24 hrs by immunoblotting analysis; format: cell-based; summary of the method: as §3
K562 [15] = experiment: Cell cycle arrest in human K562 cells assessed as accumulation at G1 phase at 1 uM after 24 hrs by propidium iodide staining-based flow cytometric analysis (reference value: 47.3%); format: functional; summary of the method: as §2
K562 [16] = experiment: Induction of apoptosis in human K562 cells assessed as decrease in MCL1 level after 24 hrs by immunoblotting analysis; format: functional, cell-based; summary of the method: as §4

inhibition [2]: Active | inhibition [4]: Active | IC50 [5]: 71 nM | inhibition [7]: Active | inhibition [14]: Active
Structure (SMILES): CC[C@@H](Nc1nc(NCc2cc(Cl)ccc2O)c2ncn(C(C)C)c2n1)C(C)O (mixture of isomers)
IC50 (K562 [1]): 3300 nM | Activity (K562 [3]): 31.5% | Activity (K562 [6]): inactive | Activity (K562 [8]): inactive | Ratio IC50 (MCF7): >9 | Activity (K562 [9]): 2.8% | Activity (HCT-116 [10]): inactive | Activity (K562 [11]): Dose-dependent effect | Activity (HCT-116 [12]): inactive | Activity (HCT-116 [13]): 23.4% | Activity (K562 [15]): 31.5% | Activity (K562 [16]): Dose-dependent effect
